Measured values as given in ChEMBL document CHEMBL1131610, “3-Deoxy-D-myo-inositol 1-phosphate, 1-phosphonate, and ether lipid analogues as inhibitors of phosphatidylinositol-3-kinase signaling and cancer cell growth” (J Med Chem, 1998).

Columns and labels:
HT-29 = experiment: Inhibition of HT-29 colon carcinoma cell proliferation after continuous 7-day exposure; assay type: functional, cell-based; details: Homo sapiens, HT-29, 168 h
Method in brief: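 HT-29 colon carcinoma cells were grown as colonies in soft agarose with continuous 7-day drug exposure, and inhibition of colony formation was scored.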

Mus musculus [1] = experiment: In vivo antitumor activity in mice implanted with human colon adenocarcinoma cells at a dose of 50 mg/kg (qd 4-7), injected intraperitoneally and evaluated for tumor volume on day 10; assay type: functional; details: route intraperitoneal
Method in brief: (§1)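 scid mice were implanted subcutaneously with 10⁷ HT-29 human colon adenocarcinoma cells, 8 mice per group. Beginning 4 days after inoculation, each mouse got 4 daily intraperitoneal injections (days 4–7) of compound suspended in 3% EtOH, 3% Tween 20, 0.9% NaCl. Tumor volume was measured with calipers on day 10 and reported as mean with SE. T/C (%) is treated versus control volume, and significance was tested by Student's test.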

Mus musculus [2] = experiment: In vivo antitumor activity in mice implanted with human colon adenocarcinoma cells at a dose of 150 mg/kg (qd 4-7), injected intraperitoneally and evaluated for tumor volume on day 10; assay type: functional; details: route intraperitoneal; method in brief: as §1
Mus musculus [3] = experiment: In vivo antitumor activity in mice implanted subcutaneously with 10^7 HT-29 human colon adenocarcinoma cells at a dose of 50 mg/kg (qd 4-7), injected intraperitoneally and evaluated for %T/C.; assay type: functional; method in brief: as §1
[4] = Inhibition of bovine brain Phosphatidylinositol 3-kinase; parameters: species or system Bos taurus
Mus musculus [5] = experiment: In vivo antitumor activity in mice implanted with human colon adenocarcinoma cells at a dose of 150 mg/kg (qd 4-7), injected intraperitoneally and evaluated for %T/C; assay type: functional; details: route intraperitoneal; method in brief: as §1
Mus musculus [6] = experiment: In vivo antitumor activity in mice implanted subcutaneously with 10^7 HT-29 human colon adenocarcinoma cells at a dose of 100 mg/kg (qd 4-7), injected intraperitoneally and evaluated for %T/C; assay type: functional; method in brief: as §1
Mus musculus [7] = experiment: In vivo antitumor activity in mice implanted with human colon adenocarcinoma cells at a dose of 100 mg/kg (qd 4-7), injected intraperitoneally and evaluated for tumor volume on day 10; assay type: functional; details: route intraperitoneal; method in brief: as §1
Mus musculus [8] = experiment: In vivo antitumor activity in mice implanted with human colon adenocarcinoma cells at a dose of 250 mg/kg (qd 4-7), injected intraperitoneally and evaluated for tumor volume on day 10; assay type: functional; details: route intraperitoneal; method in brief: as §1
[9] = In vivo antitumor activity in mice implanted with human colon adenocarcinoma cells at a dose of 500 mg/kg (qd 4-7), injected intraperitoneally and evaluated for tumor volume on day 10; Lethal; assay type: organism-based; parameters: dose 500 mg/kg, route intraperitoneal; details: mouse, ip
Mus musculus [10] = experiment: In vivo antitumor activity in mice implanted subcutaneously with HT-29 human colon adenocarcinoma cells at a dose of 250 mg/kg (qd 4-7), injected intraperitoneally and evaluated for %T/C; assay type: functional; method in brief: as §1
[11] = tested on: Phosphoinositide specific phospholipase C (Bos taurus); experiment: In vitro inhibitory activity against bovine Phosphoinositide specific phospholipase C (PI-PLC); N/A= not active, with <20% inhibition at 100 uM
[12] = Inhibition of bovine brain Phosphatidylinositol 3-kinase (inactive); parameters: species or system Bos taurus

For `CCCCCCCCCCCCCCCCCCOC[C@H](COP(=O)(O)O[C@H]1[C@@H](O)[C@@H](O)[C@H](O)C[C@H]1O)OC`, which IC50 (HT-29) is on record?
The IC50 was 2.1 µM.

And the Tumor volume (Mus musculus [1])?
Its Tumor volume is 0.28 cm*3.

And the Tumor volume (Mus musculus [2])?
The Tumor volume was 0.09 cm*3.

And the T/C (Mus musculus [3])?
Its T/C is 103.7%.

And the IC50 [4]?
The IC50 was 2.5 µM.

What about the T/C (Mus musculus [5]) of the same compound?
Its T/C is 33.3%.

What about the T/C (Mus musculus [6]) of the same compound?
The T/C was 118%.

What about the Tumor volume (Mus musculus [7]) of the same compound?
Its Tumor volume is 0.32 cm*3.

With `CCCCCCCCCCCCCCCC(=O)OC[C@H](COP(=O)(O)O[C@H]1[C@@H](O)[C@@H](O)[C@H](O)C[C@H]1O)OC(=O)CCCCCCCCCCCCCCC` as the compound, how does the IC50 (HT-29) read?
Its IC50 is 35 µM.

And the Tumor volume (Mus musculus [8])?
Its Tumor volume is 0.3 cm*3.

What about the IC50 [4] of the same compound?
The IC50 was greater than 250 µM.

What about the Tumor volume [9] of the same compound?
The Tumor volume was “Lethal”.

What about the T/C (Mus musculus [10]) of the same compound?
The T/C was 111.1%.

Which results are given for `CCCCCCCCCCCCCCCC(=O)OC[C@H](CCP(=O)(O)O[C@H]1[C@@H](O)[C@@H](O)[C@H](O)C[C@H]1O)OC(=O)CCCCCCCCCCCCCCC`?
IC50 (HT-29): 10 µM; IC50 [11]: Not Active; IC50 [12]: Not Active

With `CCCCCCCCCCCCCCCC(=O)OC[C@H](COP(=O)(O)O[C@@H]1[C@H](O)[C@@H](F)[C@@H](O)[C@H](O)[C@@H]1O)OC(=O)CCCCCCCCCCCCCCC` as the compound, how does the IC50 (HT-29) read?
Its IC50 is 37 µM.

And the IC50 [4]?
The IC50 was 30 µM.

For `CCCCCCCCCCCCCCCCCCOC[C@H](CCP(=O)(O)O[C@H]1[C@@H](O)[C@@H](O)[C@H](O)C[C@H]1O)OC`, which IC50 (HT-29) is on record?
The IC50 was 45 µM.

And the IC50 [4]?
Its IC50 is 5.3 µM.
